Experiment [1] deals with Cytosol aminopeptidase (Sus scrofa) (UniProt P28839). Briefly: Compound was evaluated for the inhibition of Leucine aminopeptidase and the inhibition constant was determined after preincubating the enzyme and inhibitor.
Experiment [2] has the same target. Briefly: Compound was evaluated for the inhibition of Leucine aminopeptidase from porcine kidney and the inhibition constant was determined after preincubating the enzyme and inhibitor.
The nature of experiment [3]: Compound was evaluated for the inhibition of Leucine aminopeptidase and the inhibition constant was determined after preincubating the enzyme and inhibitor.
For experiment [4], the target named is Cytosol aminopeptidase (Homo sapiens, UniProt P28838). The experiment can be described thus: Compound was evaluated for the inhibition of Leucine aminopeptidase and the inhibition constant was determined after preincubating the enzyme and inhibitor. The essentials:
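For initial rates, enzyme was added to substrate plus inhibitor to start the reaction. For steady-state rates, enzyme was preincubated 15-20 min with inhibitor, then substrate was added. Double-reciprocal (Lineweaver-Burk) analysis was used.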

The target of experiment [5] is Cytosol aminopeptidase (Sus scrofa) (UniProt P28839). Briefly: Compound was evaluated for the inhibition of Leucine aminopeptidase and the inhibition constant was determined after preincubating the enzyme and inhibitor. This is another data set of the same source.

The values that follow come from BindingDB's records for doi:10.1021/jm00370a001 (1984).

Peptide text beside a SMILES is read from it. * marks the point of attachment. Boc = CC(C)(C)OC(=O)*

Chain of Cytosol aminopeptidase (Sus scrofa) (P28839 whole entry, looked up): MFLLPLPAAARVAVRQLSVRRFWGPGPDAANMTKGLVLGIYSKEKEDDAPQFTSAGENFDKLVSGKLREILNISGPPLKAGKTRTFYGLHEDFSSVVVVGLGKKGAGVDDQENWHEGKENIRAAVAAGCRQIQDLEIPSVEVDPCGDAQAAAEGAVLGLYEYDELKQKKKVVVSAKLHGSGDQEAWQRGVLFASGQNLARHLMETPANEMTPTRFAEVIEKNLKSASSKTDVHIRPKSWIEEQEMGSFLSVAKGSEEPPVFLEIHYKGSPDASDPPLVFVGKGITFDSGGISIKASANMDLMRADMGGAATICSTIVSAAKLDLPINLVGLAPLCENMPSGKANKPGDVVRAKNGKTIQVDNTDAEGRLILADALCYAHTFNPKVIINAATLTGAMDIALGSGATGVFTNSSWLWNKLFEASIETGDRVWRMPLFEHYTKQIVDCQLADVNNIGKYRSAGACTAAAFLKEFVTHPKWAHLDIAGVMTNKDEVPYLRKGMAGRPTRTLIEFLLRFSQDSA
Chain of Cytosol aminopeptidase (P28838 whole entry): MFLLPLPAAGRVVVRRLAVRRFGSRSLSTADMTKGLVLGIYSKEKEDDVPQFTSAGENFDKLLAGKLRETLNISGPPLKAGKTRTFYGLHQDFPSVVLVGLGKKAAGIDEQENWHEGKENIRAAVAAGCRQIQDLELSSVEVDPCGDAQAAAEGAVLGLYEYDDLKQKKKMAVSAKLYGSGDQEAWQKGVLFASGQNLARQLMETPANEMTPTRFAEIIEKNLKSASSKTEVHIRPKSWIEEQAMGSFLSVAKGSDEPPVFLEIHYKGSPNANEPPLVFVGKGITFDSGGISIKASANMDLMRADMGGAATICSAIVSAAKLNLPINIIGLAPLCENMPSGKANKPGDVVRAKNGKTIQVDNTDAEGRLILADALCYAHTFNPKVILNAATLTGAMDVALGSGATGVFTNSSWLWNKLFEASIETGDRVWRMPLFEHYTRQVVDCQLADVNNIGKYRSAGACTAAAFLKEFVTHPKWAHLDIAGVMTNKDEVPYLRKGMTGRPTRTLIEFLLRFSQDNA

In turn, `CC(C)CCNC(=O)[C@@H](NC(=O)[C@@H](NC(=O)[C@H](O)[C@@H](N)CC(C)C)C(C)C)C(C)C` [3-Amino-2-hydroxy-5-methyl-hexanoic acid {2-methyl-1-[2-methyl-1-(3-methyl-butylcarbamoyl)-propylcarbamoyl]-propyl}-amide] returned a Ki in experiment [1] of 0.89 µM.
`CC(C)[C@H](NC(=O)OC(C)(C)C)C(=O)N[C@H](C(=O)N[C@@H](CC(=O)O)C(=O)O)C(C)C` [2-[2-(2-tert-Butoxycarbonylamino-3-methyl-butyrylamino)-3-methyl-butyrylamino]-succinic acid] (Boc-Val-Val-Asp-OH) showed a Ki in experiment [2] of 1400 µM. This lies in the millimolar range.
In experiment [3], `CC(C)CC(N)C(O)C(=O)NC(C(=O)NC(CC(=O)O)C(=O)O)C(C)C` (configuration not stated) [2-[2-(3-Amino-2-hydroxy-5-methyl-hexanoylamino)-3-methyl-butyrylamino]-succinic acid] showed a Ki of 1.24 µM. That is a single-digit micromolar value.
In the case of `CC(C)CC(NC(=O)[C@H](C)[C@@H](N)Cc1ccccc1)C(=O)O` (some centres not stated) [2-(3-Amino-2-methyl-4-phenyl-butyrylamino)-4-methyl-pentanoic acid], affinity in experiment [4] was put at a Ki of 3.78 µM.
`CC(C)C[C@@H](N)CC(=O)N[C@H](C(=O)N[C@H](C(=O)N[C@@H](CC(=O)O)C(=O)O)C(C)C)C(C)C` [2-{2-[2-(3-Amino-5-methyl-hexanoylamino)-3-methyl-butyrylamino]-3-methyl-butyrylamino}-succinic acid] registered a Ki in experiment [5] of 681 µM.
On to `CC(C)C[C@H](NC(=O)[C@@H](O)[C@H](N)CC(C)C)C(=O)O` [2-(3-Amino-2-hydroxy-5-methyl-hexanoylamino)-4-methyl-pentanoic acid], for which the Ki in experiment [3] was 0.12 µM.
In the case of `CC(C)CCNC(=O)[C@H](O)[C@@H](N)Cc1ccccc1` [3-Amino-2-hydroxy-N-(3-methyl-butyl)-4-phenyl-butyramide], the affinity in experiment [2] corresponds to a Ki of 0.5 µM.

Broadly, the Ki is the equilibrium dissociation constant of an inhibitor or competing ligand from its target. A high value points to weaker binding.
